Experimental findings from ChEMBL document CHEMBL1123853, “A novel class of cardiotonics. Synthesis and pharmacological properties of [4-(substituted-amino)phenyl]pyridazinones and related derivatives” (1987) are described below.

Experiment [1] has as its system Canis familiaris. The experiment can be described thus: Inotropic activity determined by evaluating the % change in Systolic Blood Pressure (SBP) at a dose of 3 ug/kg administered intravenously […]. In kind it is functional, Canis lupus familiaris, Muscle tissue. Summed up: (§1)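 Mongrel dogs of either sex, 7–15 kg, anesthetized with sodium pentobarbital (30 mg/kg iv), open-chest, intubated and ventilated on room air. Compounds given intravenously. A femoral artery catheter with pressure transducer recorded SBP and DBP. dP/dtmax, right ventricular contractile force, cardiac output and heart rate were also recorded, as % change at each iv dose.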

For experiment [2], the species on record is Canis familiaris. The experiment can be described thus: Positive inotropic in the isolated papillary muscle of the dog. In kind it is functional, Canis lupus familiaris. Summed up: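 Right ventricular anterior papillary muscle with septum, from mongrel dogs (7–12 kg, pentobarbital 30 mg/kg iv). It was perfused at about 100 mmHg via the septal artery with blood from a heparinized donor dog and paced at 120/min (1 ms pulses, about 1.5× threshold). Isometric tension was recorded. Saline solutions were injected intra-arterially, with amrinone as reference. ED15 (15% rise in developed tension) was taken from log dose-response curves. Results are mean ± SEM (n = 7) or mean ± range (n = 2).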

Experiment [3] concerns Canis familiaris. The experiment can be described thus: Inotropic activity determined by evaluating the % change in Systolic Blood Pressure (SBP) at a dose of 10 ug/kg administered intravenously […]. In kind it is functional, Canis lupus familiaris. Summed up:
as §1

Experiment [4] has as its system Canis familiaris. Kind of experiment: Inotropic activity determined by evaluating the % change in Diastolic Blood Pressure (DBP) at a dose of 1 ug/kg administered intravenously […]. In kind it is functional, Canis lupus familiaris. Summed up:
as §1

Experiment [5] relates to Canis familiaris. Kind of experiment: Inotropic activity determined by evaluating the % change in Heart Rate (HR) at a dose of 3 ug/kg administered intravenously […]. The experiment is classed as functional, Canis lupus familiaris. Summed up: as §1
For experiment [6], the system named is Canis familiaris. The experiment can be described thus: Inotropic activity determined by evaluating the maximum rate of rise in left ventricular pressure at a dose of 10 ug/kg administered intravenously […]. The experiment is classed as functional, Canis lupus familiaris, Muscle tissue. Summed up: as §1
Experiment [7] deals with Canis familiaris. The experiment can be described thus: Inotropic activity determined by evaluating the % change in Diastolic Blood Pressure (DBP) at a dose of 10 ug/kg administered intravenously […]. In kind it is functional, Canis lupus familiaris. Summed up:
as §1

Experiment [8] deals with Canis familiaris. Kind of experiment: Inotropic activity determined by evaluating the % change in Cardiac out put (CO)at a dose of 1 ug/kg administered intravenously […]. In kind it is functional, Canis lupus familiaris. Summed up: as §1
The test system of experiment [9] is Canis familiaris. The experiment can be described thus: Inotropic activity determined by evaluating the % change in contractile force (CF) of right ventricle at a dose of 1 ug/kg administered intravenously […]. In kind it is functional, Canis lupus familiaris, Heart right ventricle. Summed up:
as §1

The test system of experiment [10] is Canis familiaris. The experiment can be described thus: Inotropic activity determined by evaluating the % change in Heart Rate (HR) at a dose of 10 ug/kg administered intravenously […]. In kind it is functional, Canis lupus familiaris. Summed up:
as §1

The test system of experiment [11] is Canis familiaris. The experiment can be described thus: Inotropic activity determined by evaluating the % change in contractile force (CF) of right ventricle at a dose of 10 ug/kg administered intravenously […]. The experiment is classed as functional, Canis lupus familiaris, Heart right ventricle. Summed up:
as §1

The test system of experiment [12] is Canis familiaris. The experiment can be described thus: Inotropic activity determined by evaluating the % change in Diastolic Blood Pressure (DBP) at a dose of 3 ug/kg administered intravenously […]. The experiment is classed as functional, Canis lupus familiaris. Summed up: as §1
For experiment [13], the species on record is Canis familiaris. The experiment can be described thus: Positive inotropic activity determined in the […](that produced 30% increase in dose- response curves [dP/dt(max)]). In kind it is functional. The following applies: Canis lupus familiaris. Summed up:
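In the anesthetized open-chest dog (mongrel, 7–15 kg, pentobarbital 30 mg/kg iv, ventilated on room air), compounds were given intravenously and LV dP/dtmax was recorded. The dose giving a 30% rise in dP/dtmax was read from the dose-response curves. Results are mean ± SEM (n = 3) or mean ± range (n = 2).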

In experiment [14] the test system is Canis familiaris. Kind of experiment: Inotropic activity determined by evaluating the % change in Cardiac out put (CO)at a dose of 3 ug/kg administered intravenously […]. In kind it is functional, Canis lupus familiaris. Summed up:
as §1

The subject of experiment [15] is Canis familiaris. Kind of experiment: Inotropic activity determined by evaluating the % change in Heart Rate (HR) at a dose of 1 ug/kg administered intravenously […]. In kind it is functional, Canis lupus familiaris. Summed up: as §1
Experiment [16] deals with Canis familiaris. The experiment can be described thus: Inotropic activity determined by evaluating the % change in Cardiac out put (CO)at a dose of 10 ug/kg administered intravenously […]. The experiment is classed as functional, Canis lupus familiaris. Summed up: as §1
The subject of experiment [17] is Canis familiaris. Kind of experiment: Inotropic activity determined by evaluating the maximum rate of rise in left ventricular pressure at a dose of 1 ug/kg administered intravenously […]. The experiment is classed as functional, Canis lupus familiaris, Muscle tissue. Summed up:
as §1

The test system of experiment [18] is Canis familiaris. Kind of experiment: Inotropic activity determined by evaluating the % change in Systolic Blood Pressure (SBP) at a dose of 1 ug/kg administered intravenously […]. In kind it is functional, Canis lupus familiaris, Muscle tissue. Summed up: as §1
The subject of experiment [19] is Canis familiaris. Kind of experiment: Inotropic activity determined by evaluating the % change in contractile force (CF) of right ventricle at a dose of 3 ug/kg administered intravenously […]. The experiment is classed as functional, Canis lupus familiaris, Heart right ventricle. Summed up:
as §1

Experiment [20] concerns Canis familiaris. The experiment can be described thus: Inotropic activity determined by evaluating the maximum rate of rise in left ventricular pressure at a dose of 3 ug/kg administered intravenously […]. The experiment is classed as functional, Canis lupus familiaris, Muscle tissue. Summed up:
as §1

For experiment [21], the system named is Canis familiaris. Kind of experiment: Inotropic activity determined by evaluating the % change in contractile force (CF) of right ventricle at a dose of 1000 ug/kg administered intravenously […]. The experiment is classed as functional, Canis lupus familiaris, Heart right ventricle. Summed up:
as §1

For experiment [22], the system named is Canis familiaris. The experiment can be described thus: Inotropic activity determined by evaluating the % change in Systolic Blood Pressure (SBP) at a dose of 1000 ug/kg administered intravenously […]. The experiment is classed as functional, Canis lupus familiaris, Muscle tissue. Summed up:
as §1

In experiment [23] the test system is Canis familiaris. Kind of experiment: Inotropic activity determined by evaluating the % change in contractile force (CF) of right ventricle at a dose of 300 ug/kg administered intravenously […]. In kind it is functional, Canis lupus familiaris, Heart right ventricle. Summed up:
as §1

Experiment [24] deals with Canis familiaris. The experiment can be described thus: Inotropic activity determined by evaluating the % change in Heart Rate (HR) at a dose of 300 ug/kg administered intravenously […]. The experiment is classed as functional, Canis lupus familiaris, Muscle tissue. Summed up: as §1
In experiment [25] the test system is Canis familiaris. Kind of experiment: Inotropic activity determined by evaluating the % change in Heart Rate (HR) at a dose of 1000 ug/kg administered intravenously […]. In kind it is functional, Canis lupus familiaris. Summed up: as §1
Experiment [26] has as its system Canis familiaris. Kind of experiment: Inotropic activity determined by evaluating the maximum rate of rise in left ventricular pressure at a dose of 300 ug/kg administered intravenously […]. In kind it is functional, Canis lupus familiaris, Muscle tissue. Summed up:
as §1

Experiment [27] relates to Canis familiaris. The experiment can be described thus: Inotropic activity determined by evaluating the maximum rate of rise in left ventricular pressure at a dose of 1000 ug/kg administered intravenously […]. The experiment is classed as functional, Canis lupus familiaris, Muscle tissue. Summed up: as §1
Experiment [28] has as its system Canis familiaris. The experiment can be described thus: Inotropic activity determined by evaluating the % change in Systolic Blood Pressure (SBP) at a dose of 300 ug/kg administered intravenously […]. The experiment is classed as functional, Canis lupus familiaris, Muscle tissue. Summed up: as §1
For experiment [29], the system named is Canis familiaris. The experiment can be described thus: Inotropic activity determined by evaluating the % change in Cardiac out put (CO)at a dose of 300 ug/kg administered intravenously […]. The experiment is classed as functional, Canis lupus familiaris. Summed up: as §1
Experiment [30] concerns Canis familiaris. Kind of experiment: Inotropic activity determined by evaluating the % change in Diastolic Blood Pressure (DBP) at a dose of 300 ug/kg administered intravenously […]. The experiment is classed as functional, Canis lupus familiaris. Summed up:
as §1

The test system of experiment [31] is Canis familiaris. The experiment can be described thus: Inotropic activity determined by evaluating the % change in Diastolic Blood Pressure (DBP) at a dose of 1000 ug/kg administered intravenously […]. In kind it is functional, Canis lupus familiaris. Summed up:
as §1

Experiment [32] relates to Canis familiaris. The experiment can be described thus: Inotropic activity determined by evaluating the % change in Cardiac out put (CO)at a dose of 1000 ug/kg administered intravenously […]. In kind it is functional, Canis lupus familiaris. Summed up: as §1

Take `CC1CC(=O)NN=C1c1ccc(Nc2ccncc2)cc1.Cl` (centres undefined): the “Change of SBP” value in [1] is reported as -14.1%; in experiment [3] it was -23.6%; in [18], -4.7%. The compound also registered an ED15 in experiment [2] of 1.5 µg. The “Change of DBP” value was -7.3% in experiment [4], -31.4% in experiment [7] and -21.2% in experiment [12]. Also, the “Change of HR” value in [5] is recorded as 15.8%; in experiment [10] it was 25.1%; in experiment [15], 3.4%. Also, the dP/dt was 58.4% in experiment [6], 8.1% in experiment [17] and 19.5% in experiment [20]. Moreover, the “Change of CO” value in experiment [8] turned out to be 5.1%; in experiment [14] it was 11.7%; in [16], 24.5%. For the same compound, the “Change of CF” value in [9] stood at 7.9%; in experiment [11] it was 61.5%; in [19], 22.7%. In addition, in [13], the ED30 is 4.4 µg/kg.
In the case of `CCc1cc(O)nnc1-c1ccc(Nc2ccncc2)cc1.Cl`, the “Change of CF” value in experiment [21] stood at 4.2%; in experiment [23], 2.8%. Also, the ED15 in experiment [2] is over 300 µg. For the same compound, the “Change of SBP” value in [22] was -5%; in experiment [28] it was 0.4%. The figures for the “Change of HR” value in experiment [24] and in [25] were -0.1% and -2.9%, respectively. This compound displayed an ED30 in experiment [13] of over 1000 µg/kg. The dP/dt in [26] was 1%; in [27], -0.9%. In addition, the “Change of CO” value in experiment [29] stood at 3.9%; in [32], 8.6%. In addition, the figures for the “Change of DBP” value in experiment [30] and in experiment [31] were -0.9% and -9.3%, respectively.
